Experimental data reported in ChEMBL document CHEMBL1123837, “1-Amino-substituted 4-methyl-5H-pyrido[3',4':4,5]pyrrolo[3,2-c]pyridines: a new class of antineoplastic agents” (J Med Chem, 1987).
One block for each compound: values may come before it. Calls of active or inactive are those of the source. No cut-off for these calls is given here.

What was measured:
L1210 = test: In vitro cytotoxicity against L1210 cells was determined after 48 hours of incubation; type: functional, Mus musculus; settings: Mus musculus, L1210, 48 h; read-out: ID50 (the source's name)
Method in brief: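 Exponentially growing L1210 cells were cultured in RPMI 1640 with 2 mM glutamine, penicillin/streptomycin and 10% fetal calf serum, under 5% CO2 at 37 °C. Drugs dissolved in distilled water were added to cells at 0.8 × 10^5 cells/mL for 48 h, then cells were counted. ID50 was estimated by regression of dose-response data, as the mean of two values from two independent experiments.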

Mus musculus [1] = test: In vivo antitumor activity was determined against P388 leukemia cells expressed as treated/control at the dose of (2.5-40)mg/kg; IA = Inactive; type: functional, organism-based
Method in brief: (§1)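 Following NCI protocols, 10^6 viable P388 leukemia cells were inoculated ip on day 0 into male or female CDF1 hybrid mice, 10 per test group. Compounds in distilled water were given ip (0.1 mL/10 g body weight) at various doses on days 1–5. T/C = median survival day of treated / median survival day of negative controls × 100.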

Calf thymus DNA = test: Binding affinity for DNA by ethidium bromide displacement assay; type: nucleic-acid assay; settings: Bos taurus
Method in brief: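 Competitive ethidium bromide displacement with calf thymus DNA at 10 µg/mL in 20 mM Na phosphate buffer, 0.1 M NaCl, 1 mM EDTA, pH 7.4. The apparent DNA affinity constant is given in 10^6 M^-1 ± standard deviation, from 6 values across two independent experiments.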

Mus musculus [2] = test: In vivo antitumor activity was determined against P388 leukemia cells expressed as treated/control at the dose of 80 mg/kg;T = toxic at this dose; type: organism-based; parameters: dose 80 mg/kg; method in brief: as §1
Mus musculus [3] = test: In vivo antitumor activity was determined against P388 leukemia cells expressed as treated/control at the dose of 80 mg/kg; type: functional; method in brief: as §1
Mus musculus [4] = test: In vivo antitumor activity was determined against P388 leukemia cells expressed as treated/control at the dose of 40 mg/kg; type: functional; method in brief: as §1
Mus musculus [5] = test: In vivo antitumor activity was determined against P388 leukemia cells expressed as treated/control at the dose of 20 mg/kg; type: functional; method in brief: as §1
Mus musculus [6] = test: In vivo antitumor activity was determined against P388 leukemia cells expressed as treated/control at the dose of 10 mg/kg; type: functional; method in brief: as §1
Mus musculus [7] = test: In vivo antitumor activity was determined against P388 leukemia cells expressed as treated/control at the dose of (5-60)mg/kg; IA = Inactive; type: functional, organism-based; method in brief: as §1
Mus musculus [8] = test: In vivo antitumor activity was determined against P388 leukemia cells expressed as treated/control at the dose of (5-100)mg/kg (nontoxic at highest dose tested.); IA = Inactive; type: functional, organism-based; method in brief: as §1
Mus musculus [9] = test: In vivo antitumor activity was determined against P388 leukemia cells expressed as treated/control at the dose of 50 mg/kg;T = toxic at this dose; type: organism-based; parameters: dose 50 mg/kg; method in brief: as §1
Mus musculus [10] = test: In vivo antitumor activity was determined against P388 leukemia cells expressed as treated/control at the dose of (5-20)mg/kg; IA = Inactive; type: functional, organism-based; method in brief: as §1

Compound: CCNCCCNc1ncc(C)c2c1c1cnccc1n2C
- IC50 (L1210): 3.8 µM
- T/C (Mus musculus [3]): 149
- T/C (Mus musculus [4]): 138
- K aff (Calf thymus DNA): 50000 M⁻¹
- T/C (Mus musculus [5]): 145
- T/C (Mus musculus [6]): 127

Compound: CN(C)CCCNc1nccc2c1c1cnccc1n2C
- IC50 (L1210): 1.2 µM
- K aff (Calf thymus DNA): 20000 M⁻¹
- T/C (Mus musculus [7]): inactive

Compound: CCN(CC)CCCCNc1ncc(C)c2c1c1cnccc1n2C
- K aff (Calf thymus DNA): 40000 M⁻¹
- T/C (Mus musculus [8]): inactive

Continued, in another order:

- K aff (Calf thymus DNA): 25000 M⁻¹
Compound: CCNCCCNc1[nH]cc(C)c2nc3ccncc3c1-2
- IC50 (L1210): 17.4 µM
- T/C (Mus musculus [1]): inactive
- T/C (Mus musculus [2]): Toxic

- K aff (Calf thymus DNA): 30000 M⁻¹
Compound: CCN(CC)CCCCNc1[nH]cc(C)c2nc3ccncc3c1-2
- IC50 (L1210): 12 µM
- T/C (Mus musculus [9]): Toxic
- T/C (Mus musculus [10]): inactive
